# Assays:
# Coxsackievirus B4 [1] = assay: Antiviral activity against Human coxsackievirus B4 infected in human HeLa cells assessed as reduction in virus-induced cytopathic effect incubated for 3 to 6 days by light microscopic analysis; format: functional, organism-based; conditions: Enterovirus B
# How it was run: (§1)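 CPE reduction assay: virus and serial compound dilutions added together to subconfluent HeLa (vesicular stomatitis, Coxsackie B4, respiratory syncytial) or Vero (Coxsackie B4, Sindbis, Punta Toro) cultures. Incubated 3–6 days at 37 °C. […] Mean ± SEM of three independent tests.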
# [2] = system: Respiratory syncytial virus; assay: Antiviral activity against Respiratory syncytial virus infected in human HeLa cells assessed as reduction in virus-induced cytopathic effect incubated for 3 to 6 days by light microscopic analysis; format: functional, organism-based; how it was run: as §1
# [3] = Cytotoxicity against human HeLa cells assessed as changes in cell morphology incubated for 3 to 6 days by light microscopic analysis; format: cell-based; conditions: time 3-6 day
# How it was run: (§2)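 Uninfected subconfluent cells (Vero or HeLa, as named) exposed to serial compound dilutions in parallel with the CPE assays, 37 °C, 3–6 days. Cell morphology examined by light microscopy; MCC = minimal concentration causing microscopically detectable changes in morphology.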
# Human respirovirus 3 = assay: Antiviral activity against Human parainfluenza virus 3 infected in African green monkey Vero cells assessed as reduction in virus-induced cytopathic effect incubated for 3 to 6 days by light microscopic analysis; format: functional, organism-based; conditions: Human respirovirus 3, Vero
# [4] = system: Mammalian orthoreovirus 1; assay: Antiviral activity against Mammalian orthoreovirus 1 infected in African green monkey Vero cells assessed as reduction in virus-induced cytopathic effect incubated for 3 to 6 days by light microscopic analysis; format: functional, organism-based; conditions: Mammalian orthoreovirus 1, Vero
# Coxsackievirus B4 [5] = assay: Antiviral activity against Human coxsackievirus B4 infected in African green monkey Vero cells assessed as reduction in virus-induced cytopathic effect incubated for 3 to 6 days by light microscopic analysis; format: functional, organism-based; conditions: Enterovirus B; how it was run: as §1
# [6] = Cytotoxicity against African green monkey Vero cells assessed as changes in cell morphology incubated for 3 to 6 days by light microscopy; format: cell-based; conditions: chlorocebus sabaeus, time 3-6 day; how it was run: as §2
# Influenza A virus = assay: Antiviral activity against influenza A virus infected in dog MDCK cells assessed as reduction in virus-induced cytopathic effect incubated for 3 to 6 days by light microscopic analysis; format: functional, organism-based
# How it was run: (§3)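 MDCK cells, subconfluent, received influenza A or B virus together with serial compound dilutions. Incubated 3–6 days at 35 °C.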
# [7] = Cytotoxicity against human HEL cells assessed as changes in cell morphology incubated for 3 to 6 days by light microscopy; format: cell-based; conditions: time 3-6 day
# How it was run: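 Human embryonic lung fibroblasts incubated with serial compound dilutions alongside the antiviral assays, 37 °C, 3–6 days. Morphology inspected by light microscopy; minimal cytotoxic concentration taken as lowest concentration giving minimal morphological change.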
# [8] = system: Vesicular stomatitis virus; assay: Antiviral activity against Vesicular stomatitis virus infected in human HeLa cells assessed as reduction in virus-induced cytopathic effect incubated for 3 to 6 days by light microscopic analysis; format: functional, organism-based
# How it was run: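 CPE reduction assay: virus and serial compound dilutions added together to subconfluent HeLa (vesicular stomatitis, Coxsackie B4, respiratory syncytial) or Vero (Coxsackie B4, Sindbis, Punta Toro) cultures. Incubated 3–6 days at 37 °C. Mean ± SEM of three independent tests.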
# Sindbis virus = assay: Antiviral activity against Sindbis virus infected in African green monkey Vero cells assessed as reduction in virus-induced cytopathic effect incubated for 3 to 6 days by light microscopic analysis; format: functional, organism-based; how it was run: as §1
# Punta Toro virus = assay: Antiviral activity against Punta Toro virus infected in African green monkey Vero cells assessed as reduction in virus-induced cytopathic effect incubated for 3 to 6 days by light microscopic analysis; format: functional, organism-based; how it was run: as §1
# Human alphaherpesvirus 1 = assay: Antiviral activity against Herpes simplex virus 1 infected in human HEL cells assessed as reduction in virus-induced cytopathic effect incubated for 3 to 6 days by light microscopic analysis; format: functional, cell-based; conditions: Human alphaherpesvirus 1, HEL
# Human alphaherpesvirus 2 = assay: Antiviral activity against Herpes simplex virus 2 infected in human HEL cells assessed as reduction in virus-induced cytopathic effect incubated for 3 to 6 days by light microscopic analysis; format: functional, cell-based; conditions: Human alphaherpesvirus 2, HEL
# Vaccinia virus = assay: Antiviral activity against Vaccinia virus infected in human HEL cells assessed as reduction in virus-induced cytopathic effect incubated for 3 to 6 days by light microscopic analysis; format: functional, organism-based; conditions: Orthopoxvirus vaccinia
# [9] = system: Human immunodeficiency virus 1; assay: Antiviral activity against Human immunodeficiency virus 1 infected in human MT4 cells assessed as reduction in virus-induced cytopathic effect incubated for 3 to 6 days by light microscopic analysis; format: functional, organism-based; conditions: Human immunodeficiency virus 1, MT4
# [10] = system: Human immunodeficiency virus 2; assay: Antiviral activity against Human immunodeficiency virus 2 infected in human MT4 cells assessed as reduction in virus-induced cytopathic effect incubated for 3 to 6 days by light microscopic analysis; format: functional, organism-based; conditions: Human immunodeficiency virus 2, MT4
# Influenza B virus = assay: Antiviral activity against influenza B virus infected in dog MDCK cells assessed as reduction in virus-induced cytopathic effect incubated for 3 to 6 days by light microscopic analysis; format: functional, organism-based; how it was run: as §3
# Feline coronavirus = assay: Antiviral activity against Feline coronavirus infected in cat CRFK cells assessed as reduction in virus-induced cytopathic effect incubated for 3 to 6 days by light microscopic analysis; format: functional, organism-based; conditions: Alphacoronavirus 1, CRFK
# Felid alphaherpesvirus 1 = assay: Antiviral activity against Feline herpesvirus infected in cat CRFK cells assessed as reduction in virus-induced cytopathic effect incubated for 3 to 6 days by light microscopic analysis; format: functional, organism-based; conditions: Felid alphaherpesvirus 1, CRFK
# [11] = Cytotoxicity against cat CRFK cells assessed as reduction in cell viability incubated for 3 to 6 days by MTS assay; format: cell-based, Felis catus; conditions: time 3-6 day
# How it was run: (§4)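 CRFK or MT4 cells were exposed to serial compound dilutions alongside the antiviral assays for 3–6 days at 37 °C.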
# MT4 = assay: Cytotoxicity against human MT4 cells assessed as reduction in cell viability incubated for 3 to 6 days by MTS assay; format: cell-based; conditions: time 3-6 day; how it was run: as §4
# [12] = Cytotoxicity against dog MDCK cells assessed as changes in cell morphology incubated for 3 to 6 days by light microscopy; format: cell-based, Canis lupus familiaris; conditions: time 3-6 day
SMILES,EC50 (Coxsackievirus B4 [1]),EC50 [2],EC50 (Human respirovirus 3),EC50 [4],EC50 (Coxsackievirus B4 [5]),MCC [7],EC50 [8] [µg/mL],EC50 (Sindbis virus) [µg/mL],EC50 (Punta Toro virus) [µg/mL],EC50 (Human alphaherpesvirus 1) [µg/mL],EC50 (Human alphaherpesvirus 2) [µg/mL],EC50 (Vaccinia virus),EC50 [9] [µg/mL],EC50 [10] [µg/mL],"EC50 (Influenza A virus; Influenza A virus, MDCK) [µg/mL]",EC50 (Influenza B virus) [µg/mL],EC50 (Feline coronavirus),EC50 (Felid alphaherpesvirus 1),CC50 ([11]; crfk) [µg/mL],CC50 (MT4),also measured
NC(=O)c1ncn([C@@H]2O[C@H](CO)[C@@H](O)[C@H]2O)n1 [RIBAVIRIN],61 µM,15 µM,> 250 µM,> 250 µM,> 250 µM,> 250 µM,–,–,–,–,–,–,–,–,–,–,–,–,–,–,MCC [3]: > 250 µM; MCC [6]: > 250 µM; EC50 (Influenza A virus; mdck): 8.9 µM
O=C(NNC(=S)NCc1ccccc1)c1[nH]c2ccc(F)cc2c1-c1ccccc1,> 100 µg/mL,> 100 µg/mL,> 100 µg/mL,> 100 µg/mL,> 100 µg/mL,> 10 µg/mL,> 100,> 100,> 100,> 100,> 100,> 100 µg/mL,> 100,> 100,> 100,> 100,> 100 µg/mL,> 100 µg/mL,1.9,11 µg/mL,MCC [3]: 4 µg/mL; MCC [6]: 10 µg/mL
O=C(NNC(=S)NCCc1ccccc1)c1[nH]c2ccc(F)cc2c1-c1ccccc1,> 100 µg/mL,> 100 µg/mL,> 100 µg/mL,> 100 µg/mL,> 100 µg/mL,10 µg/mL,> 100,> 100,> 100,> 100,> 100,> 100 µg/mL,> 100,> 100,> 100,> 100,> 100 µg/mL,> 100 µg/mL,1.9,11 µg/mL,MCC [3]: 4 µg/mL; MCC [6]: 10 µg/mL; MCC [12]: 2 µg/mL
Cc1cn([C@H]2C[C@H](N=[N+]=[N-])[C@@H](CO)O2)c(=O)[nH]c1=O [ZIDOVUDINE],–,–,–,–,–,–,–,–,–,–,–,–,–,–,–,–,–,–,–,> 25 µg/mL,–
CCCN1C(=O)CS/C1=N\NC(=O)c1[nH]c2ccc(F)cc2c1-c1ccccc1,> 100 µg/mL,> 100 µg/mL,> 100 µg/mL,> 100 µg/mL,> 100 µg/mL,> 100 µg/mL,> 100,> 100,> 100,> 100,> 100,> 100 µg/mL,> 100,> 100,> 100,> 100,> 100 µg/mL,> 100 µg/mL,> 100,> 125 µg/mL,–
CCCCN1C(=O)CS/C1=N\NC(=O)c1[nH]c2ccc(F)cc2c1-c1ccccc1,> 100 µg/mL,> 100 µg/mL,> 100 µg/mL,> 100 µg/mL,> 100 µg/mL,> 10 µg/mL,> 100,> 100,> 100,> 100,> 100,> 100 µg/mL,> 100,> 100,> 100,> 100,> 100 µg/mL,> 100 µg/mL,> 100,>= 98 ug ml-1,–
O=c1[nH]c(=O)n([C@H]2C[C@H](O)[C@@H](CO)O2)cc1/C=C/Br [BRIVUDINE],–,–,–,–,–,–,–,–,–,–,–,22 µM,–,–,–,–,–,–,–,–,–
C=CCN1C(=O)CS/C1=N\NC(=O)c1[nH]c2ccc(F)cc2c1-c1ccccc1,> 100 µg/mL,> 100 µg/mL,> 100 µg/mL,> 100 µg/mL,> 100 µg/mL,> 100 µg/mL,> 100,> 100,> 100,> 100,> 100,> 100 µg/mL,> 100,> 100,> 100,> 100,> 100 µg/mL,> 100 µg/mL,> 100,> 125 µg/mL,–
CCCCNC(=S)NNC(=O)c1[nH]c2ccc(F)cc2c1-c1ccccc1,> 100 µg/mL,> 100 µg/mL,> 100 µg/mL,> 100 µg/mL,> 100 µg/mL,> 10 µg/mL,> 100,> 100,> 100,> 100,> 100,> 100 µg/mL,> 100,> 100,> 100,> 100,> 100 µg/mL,> 100 µg/mL,1.4,11 µg/mL,MCC [3]: 4 µg/mL; MCC [6]: 10 µg/mL; MCC [12]: 10 µg/mL
Nc1nc2c(ncn2COC(CO)CO)c(=O)[nH]1 [GANCICLOVIR],–,–,–,–,–,> 100 µM,–,–,–,–,–,> 100 µM,–,–,–,–,> 100 µM,7.4 µM,–,–,"CC50 ([11]; CRFK cells, read-out: CC50): > 100 µM"
CCN1C(=O)CS/C1=N\NC(=O)c1[nH]c2ccc(F)cc2c1-c1ccccc1,> 100 µg/mL,> 100 µg/mL,> 100 µg/mL,> 100 µg/mL,> 100 µg/mL,> 100 µg/mL,> 100,> 100,> 100,> 100,> 100,> 100 µg/mL,> 100,> 100,> 100,> 100,> 100 µg/mL,> 100 µg/mL,> 100,> 125 µg/mL,MCC [6]: 20 µg/mL
O=C(N/N=C1\SCC(=O)N1Cc1ccccc1)c1[nH]c2ccc(F)cc2c1-c1ccccc1,> 100 µg/mL,> 100 µg/mL,> 100 µg/mL,> 100 µg/mL,> 100 µg/mL,> 10 µg/mL,> 100,> 100,> 100,> 100,> 100,> 100 µg/mL,> 100,> 100,> 100,> 100,> 100 µg/mL,> 100 µg/mL,> 100,38 µg/mL,MCC [6]: ≥ 10 µg/mL
O=C(N/N=C1\SCC(=O)N1CCc1ccccc1)c1[nH]c2ccc(F)cc2c1-c1ccccc1,> 100 µg/mL,> 100 µg/mL,> 100 µg/mL,> 100 µg/mL,> 100 µg/mL,> 10 µg/mL,> 100,> 100,> 100,> 100,> 100,> 100 µg/mL,> 100,> 100,> 100,> 100,> 100 µg/mL,> 100 µg/mL,17,>= 108 ug ml-1,MCC [6]: 10 µg/mL
CN1C(=O)CS/C1=N\NC(=O)c1[nH]c2ccc(F)cc2c1-c1ccccc1,> 100 µg/mL,> 100 µg/mL,> 100 µg/mL,> 100 µg/mL,> 100 µg/mL,> 100 µg/mL,> 100,> 100,> 100,> 100,> 100,> 100 µg/mL,> 100,> 100,> 100,> 100,> 100 µg/mL,> 100 µg/mL,> 100,> 125 µg/mL,MCC [6]: 20 µg/mL
